# From ChEMBL document CHEMBL2169744, “Discovery and optimization of potent and selective imidazopyridine and imidazopyridazine mTOR inhibitors” (Bioorg Med Chem Lett, 2012)
# The source made the active and inactive calls. The rule behind the calls is not given here.
# Experiments:
# [1] = molecular target: Serine/threonine-protein kinase mTOR (Homo sapiens, UniProt P42345); test: Inhibition of mTOR by LanthaScreen assay
# [2] = Solubility of the compound in simulated intestinal fluid; format: physicochemical
# [3] = Volume of distribution at steady state in rat at 0.5 mg/kg, iv; format: ADME, organism-based; set-up: dose 0.5 mg/kg, route intravenous; details: in vivo, read-out: Vdss
# [4] = (§1) Clearance in rat at 0.5 mg/kg, iv; format: ADME, organism-based; set-up: dose 0.5 mg/kg, route intravenous; details: in vivo
# [5] = Inhibition of mTORC1-mediated 4EBP1-phosphorylation in human U87 cells; format: cell-based, U-87MG ATCC; details: Homo sapiens, U-87 MG; read-out: IC50
# [6] = Half life in rat at 0.5 mg/kg, iv; format: ADME, organism-based; set-up: dose 0.5 mg/kg, route intravenous; details: in vivo
# [7] = Oral bioavailability in rat at 4 mg/kg; format: ADME, organism-based; details: in vivo
# [8] = molecular target: Phosphatidylinositol 4,5-bisphosphate 3-kinase catalytic subunit alpha isoform (Homo sapiens, UniProt P42336); test: Inhibition of PI3Kalpha by AlphaScreen assay
# Sequence of Phosphatidylinositol 4,5-bisphosphate 3-kinase catalytic subunit alpha isoform (P42336 whole entry, canonical isoform): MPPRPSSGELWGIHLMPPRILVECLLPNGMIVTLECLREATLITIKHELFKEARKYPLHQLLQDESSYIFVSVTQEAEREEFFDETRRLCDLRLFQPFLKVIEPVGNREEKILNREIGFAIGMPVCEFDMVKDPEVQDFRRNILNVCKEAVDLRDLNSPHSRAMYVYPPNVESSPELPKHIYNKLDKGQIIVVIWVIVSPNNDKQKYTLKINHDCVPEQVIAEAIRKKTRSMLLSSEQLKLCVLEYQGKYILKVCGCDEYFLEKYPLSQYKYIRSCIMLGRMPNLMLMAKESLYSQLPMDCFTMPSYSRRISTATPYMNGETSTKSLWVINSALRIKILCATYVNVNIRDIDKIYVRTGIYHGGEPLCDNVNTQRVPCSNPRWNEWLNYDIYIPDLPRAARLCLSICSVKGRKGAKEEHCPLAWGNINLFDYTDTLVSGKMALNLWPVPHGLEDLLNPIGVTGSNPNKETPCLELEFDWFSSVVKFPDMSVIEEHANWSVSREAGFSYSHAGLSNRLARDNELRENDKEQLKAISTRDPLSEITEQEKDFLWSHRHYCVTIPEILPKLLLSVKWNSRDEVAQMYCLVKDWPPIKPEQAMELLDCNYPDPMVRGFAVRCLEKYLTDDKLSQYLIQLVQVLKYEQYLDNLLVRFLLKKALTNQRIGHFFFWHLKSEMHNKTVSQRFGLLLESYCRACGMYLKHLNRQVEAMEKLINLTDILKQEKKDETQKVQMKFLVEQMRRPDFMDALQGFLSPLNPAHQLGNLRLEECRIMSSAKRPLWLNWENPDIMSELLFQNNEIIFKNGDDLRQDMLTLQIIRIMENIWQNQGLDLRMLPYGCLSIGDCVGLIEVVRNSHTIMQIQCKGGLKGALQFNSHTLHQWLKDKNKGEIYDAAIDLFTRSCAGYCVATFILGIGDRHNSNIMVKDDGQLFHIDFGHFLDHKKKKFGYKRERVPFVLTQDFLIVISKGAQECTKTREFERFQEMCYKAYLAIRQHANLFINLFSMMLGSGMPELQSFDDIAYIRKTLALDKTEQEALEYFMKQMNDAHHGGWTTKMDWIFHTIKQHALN
# [9] = Efflux ratio of apparent permeability from basal to apical to apical to basal side of pig LLC-PK1 cells; format: ADME, cell-based, Sus scrofa
# [10] = Apparent permeability from apical to basal side of pig LLC-PK1 cells; format: ADME, cell-based, Sus scrofa
# [11] = system: Mus musculus; test: Inhibition of mTORC1 in po dosed mouse assessed as inhibition of HGF-induced pS6-phosphorylation in liver tissue at 100 mg/kg, po measured at 24 hrs; format: functional, organism-based; set-up: dose 100 mg/kg
# Summary of the method: (§2)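 Time course in mouse liver: single oral dose of 100 mg/kg, sampled at 3, 6, 8 and 24 h. Inhibition of HGF-induced pAKT (S473 and T308) and pS6 in liver tissue measured against vehicle controls.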
# [12] = Antitumor activity against human U87MG cells xenografted in mouse assessed as tumor growth inhibition at 60 mg/kg, po administered QD for 2 weeks relative to vehicle-treated control; format: functional, U-87MG ATCC; details: U-87 MG, 336 h, read-out: TGI
# Summary of the method: (§3)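 Mice bearing established U87-MG tumours dosed orally with vehicle or compound at 10, 30 or 60 mg/kg QD or 30 mg/kg BID for 2 weeks. Tumour volume (mm3) tracked, mean ± SE, n = 10. TGI relative to vehicle controls; significance by repeated-measures ANOVA followed by Dunnett's test.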
# [13] = Apparent permeability from basal to apical side of pig LLC-PK1 cells; format: ADME, cell-based, Sus scrofa
# [14] = Plasma protein binding in rat at 5 mg/kg, po; format: ADME, organism-based; set-up: dose 5 mg/kg, route oral; details: read-out: PPB (converted)
# [15] = molecular target: Phosphatidylinositol 4,5-bisphosphate 3-kinase catalytic subunit beta isoform (Homo sapiens, UniProt P42338); test: Inhibition of PI3Kbeta by AlphaScreen assay
# Sequence of Phosphatidylinositol 4,5-bisphosphate 3-kinase catalytic subunit beta isoform (P42338 whole entry, canonical isoform): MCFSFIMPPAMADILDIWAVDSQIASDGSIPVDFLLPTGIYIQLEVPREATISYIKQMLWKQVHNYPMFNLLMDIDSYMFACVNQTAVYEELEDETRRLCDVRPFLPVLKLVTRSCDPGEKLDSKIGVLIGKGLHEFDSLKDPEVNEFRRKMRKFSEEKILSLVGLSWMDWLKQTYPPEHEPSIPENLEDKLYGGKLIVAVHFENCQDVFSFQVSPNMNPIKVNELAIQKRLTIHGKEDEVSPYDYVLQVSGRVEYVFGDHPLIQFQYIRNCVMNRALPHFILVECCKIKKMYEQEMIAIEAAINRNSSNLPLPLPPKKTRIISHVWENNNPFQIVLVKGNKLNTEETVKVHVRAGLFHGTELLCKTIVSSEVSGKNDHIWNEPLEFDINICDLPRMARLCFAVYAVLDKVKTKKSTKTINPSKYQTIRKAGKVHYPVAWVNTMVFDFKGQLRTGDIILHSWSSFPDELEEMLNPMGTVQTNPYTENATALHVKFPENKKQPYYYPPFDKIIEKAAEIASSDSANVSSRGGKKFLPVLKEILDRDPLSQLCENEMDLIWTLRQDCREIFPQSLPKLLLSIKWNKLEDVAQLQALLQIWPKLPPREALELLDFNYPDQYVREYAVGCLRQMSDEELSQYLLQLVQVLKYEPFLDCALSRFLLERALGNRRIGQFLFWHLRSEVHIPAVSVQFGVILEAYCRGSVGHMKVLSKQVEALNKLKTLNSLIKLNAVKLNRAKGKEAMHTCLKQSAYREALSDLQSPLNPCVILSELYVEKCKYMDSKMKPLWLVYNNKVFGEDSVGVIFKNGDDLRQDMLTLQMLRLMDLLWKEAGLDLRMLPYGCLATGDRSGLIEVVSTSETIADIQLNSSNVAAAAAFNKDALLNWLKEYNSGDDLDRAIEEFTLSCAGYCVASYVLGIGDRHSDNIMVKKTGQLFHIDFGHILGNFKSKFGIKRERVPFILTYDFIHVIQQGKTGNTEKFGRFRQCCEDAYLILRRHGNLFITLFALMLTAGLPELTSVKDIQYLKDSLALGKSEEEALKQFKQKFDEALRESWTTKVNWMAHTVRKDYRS
# [16] = system: Mus musculus; test: Inhibition of mTORC2 in po dosed mouse assessed as inhibition of HGF-induced AKT Ser473-phosphorylation in liver tissue at 100 mg/kg, po measured at >8 hrs; format: functional, organism-based; set-up: dose 100 mg/kg; summary of the method: as §2
# [17] = system: U-87MG ATCC; test: Antitumor activity against human U87MG cells xenografted in po dosed mouse assessed as tumor growth inhibition administered BID for 2 weeks; format: functional, organism-based; summary of the method: as §3
# [18] = Inhibition of mTORC2-mediated AKT Ser473-phosphorylation in human U87 cells; format: cell-based, U-87MG ATCC; details: U-87 MG
# Summary of the method: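 Cell assay in U87 cells measuring pAKT (S473), n ≥ 2.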
# [19] = Drug excretion in iv dosed Sprague-Dawley rat urine; format: ADME, organism-based; details: in vivo
# [20] = system: Mus musculus; test: Inhibition of mTORC1 in po dosed mouse assessed as inhibition of HGF-induced pS6-phosphorylation in liver tissue at 100 mg/kg, po measured at >8 hrs; format: functional, organism-based; set-up: dose 100 mg/kg; summary of the method: as §2
# [21] = Clearance in human liver microsomes; format: ADME, Microsome; details: read-out: CLH
# [22] = Oral bioavailability in rat at 1 mg/kg; format: ADME, organism-based; details: in vivo
# [23] = Oral bioavailability in rat at 5 mg/kg; format: ADME, organism-based; details: in vivo
# Summary of the method: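 Rat oral PK at 5.0 mpk in 1% Tween 80, 2% HPMC, 97% H2O, pH 2.2 (methanesulfonic acid).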
# [24] = Solubility of the compound in phosphate buffered saline; format: physicochemical
# [25] = organism: Mus musculus; test: animal or person; details: Liver, 6 h
# [26] = system: Mus musculus; test: Inhibition of PI3Kalpha in po dosed mouse assessed as inhibition of HGF-induced AKT Thr308-phosphorylation in liver tissue at 100 mg/kg, po measured at 24 hrs; format: functional, organism-based; set-up: dose 100 mg/kg; summary of the method: as §2
# [27] = system: Mus musculus; test: Inhibition of mTORC2 in po dosed mouse assessed as inhibition of HGF-induced AKT Ser473-phosphorylation in liver tissue at 100 mg/kg, po measured at 24 hrs; format: functional, organism-based; set-up: dose 100 mg/kg; summary of the method: as §2
# [28] = system: Rattus norvegicus; test: Drug metabolism in po dosed Sprague-Dawley rat assessed as imidazopyridine oxidation; format: ADME, organism-based; details: in vivo
# [29] = Clearance in rat at 1 mg/kg, iv; format: ADME, organism-based; set-up: dose 1 mg/kg, route intravenous; details: in vivo
# [30] = organism: Mus musculus; test: animal or person; details: Liver, 6 h; remark: listed apart in the source
# [31] = system: Mus musculus; test: Inhibition of PI3Kalpha in po dosed mouse assessed as inhibition of HGF-induced AKT Thr308-phosphorylation in liver tissue after 6 hrs; format: functional, organism-based
# Summary of the method: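 Single oral dose to mice of vehicle (50% PEG400, 1% Pluronic F68, pH 2.2 with MSA) or compound at 10, 30 or 100 mg/kg, n = 3 per dose. HGF-stimulated liver taken at 6 h; pAKT (S473, T308) and pS6RP measured in lysate by MSD assay. Plasma drug levels measured. Factorial ANOVA versus vehicle, then Dunnett's test.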
# [32] = Clearance in rat liver microsomes; format: ADME, Microsome; details: read-out: CLH
# [33] = (§4) AUC in rat at 0.5 mg/kg, iv; format: ADME, organism-based, Plasma; set-up: dose 0.5 mg/kg, route intravenous; details: plasma
# [34] = system: U-87MG ATCC; test: Antitumor activity against human U87MG cells xenografted in po dosed mouse assessed as tumor growth inhibition administered QD for 2 weeks; format: functional, organism-based; summary of the method: as §3
# [35] = system: Rattus norvegicus; test: Drug metabolism in po dosed Sprague-Dawley rat assessed as pyrazole glucuronide derivative; format: ADME, organism-based; details: in vivo
# [36] = Volume of distribution at steady state in rat at 1 mg/kg, iv; format: ADME, organism-based; set-up: dose 1 mg/kg, route intravenous; details: in vivo, read-out: Vdss
# [37] = system: Mus musculus; test: Toxicity in mouse assessed weight loss at 100 mg/kg, po administered QD for 7 days measured on day 3 relative to vehicle-treated control; format: organism-based; set-up: dose 100 mg/kg, route oral; details: in vivo, 168 h
# Summary of the method: (§5)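 Seven-day tolerability study in mice, n = 5 per group. Oral dosing QD at 60 or 100 mg/kg. Body weight monitored; animals with average weight loss >20% removed from study.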
# [38] = Solubility of the compound in 0.01 N HCl; format: physicochemical; details: 0.01 N HCl; read-out: solubility
# [39] = Antitumor activity against human U87MG cells xenografted in mouse assessed as tumor growth inhibition at 30 mg/kg, po administered BID for 2 weeks relative to vehicle-treated control; format: functional, U-87MG ATCC; details: U-87 MG, 336 h, read-out: TGI; summary of the method: as §3
# [40] = Half life in rat at 1 mg/kg, iv; format: ADME, organism-based; set-up: dose 1 mg/kg, route intravenous; details: in vivo
# [41] = system: Rattus norvegicus; test: Drug metabolism in po dosed Sprague-Dawley rat assessed as triazine amine glucuronide derivative; format: ADME, organism-based; details: in vivo
# [42] = Inhibition of mTORC1-mediated pS6 Ser240/244-phosphorylation in human U87MG cells; format: cell-based, U-87MG ATCC; details: U-87 MG
# Summary of the method: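 Cell assay in U87MG cells measuring phosphorylation of the mTOR substrate S6 (S240/244), n ≥ 2.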
# [43] = system: Mus musculus; test: Toxicity in mouse assessed adverse effects at 60 mg/kg, po administered QD for 7 days relative to vehicle-treated control; format: organism-based; set-up: dose 60 mg/kg, route oral; details: in vivo, 168 h; summary of the method: as §5
# [44] = Drug excretion in po dosed Sprague-Dawley rat urine; format: ADME, organism-based; details: in vivo
# [45] = system: Mus musculus; test: Inhibition of PI3Kalpha in po dosed mouse assessed as inhibition of HGF-induced AKT Thr308-phosphorylation in liver tissue at 100 mg/kg, po measured at >8 hrs; format: functional, organism-based; set-up: dose 100 mg/kg; summary of the method: as §2
# [46] = system: Rattus norvegicus; test: as §1; format: ADME, organism-based; set-up: dose 0.5 mg/kg, route intravenous; details: in vivo
# [47] = system: Rattus norvegicus; test: as §4; format: ADME, organism-based, Plasma; set-up: dose 0.5 mg/kg, route intravenous; details: in vivo
compound,measurement,setting,value
Cc1nc(Nc2ccc(N3CCOCC3)nn2)cc(-c2c(Nc3ccn[nH]3)nc3cccnn23)n1,IC50,[1],35 nM
same,solubility,[2],98 µg/mL
same,Vd,[3],3.9 L/kg
same,clearance,[4],41.7 mL/min/kg
same,IC50,[5],309 nM
same,half-life,[6],1.59 h
same,bioavailability,[7],7%
same,IC50,[8],256 nM
Cc1nc(N)nc(-c2c(Nc3cc[nH]n3)nc3ccccn23)n1,efflux ratio,[9],2.4
same,Papp A→B,[10],13.8 ×10⁻⁶ cm/s
same,inhibition,[11],inactive
same,solubility,[2],27 µg/mL
same,inhibition in vivo at 60 mg/kg,[12],82%
same,Vd,[3],1.14 L/kg
same,Papp B→A,[13],33.7 ×10⁻⁶ cm/s
same,fraction unbound,[14],0.023
same,clearance,[4],30 mL/min/kg
same,IC50,[15],1130 nM
same,inhibition,[16],Active
same,TGI,[17],Dose-dependent effect
same,IC50,[18],19 nM
same,IC50,[5],162 nM
same,Drug excretion,[19],Active
same,inhibition,[20],Active
same,half-life,[6],0.44 h
same,microsomal CLint,[21],24 µL/min/mg
same,bioavailability,[22],24%
same,bioavailability,[23],24%
same,solubility,[24],6.3 µg/mL
same,IC50,[25],71 nM
same,inhibition,[26],inactive
same,inhibition,[27],inactive
same,Drug metabolism,[28],Active
same,clearance,[29],30 mL/min/kg
same,IC50,[30],53 nM
same,inhibition,[31],Dose-dependent effect
same,microsomal CLint,[32],29 µL/min/mg
same,AUC,[33],1.8 µM·h
same,TGI,[34],Dose-dependent effect
same,Drug metabolism,[35],Active
same,Vd,[36],1.1 L/kg
same,Activity,[37],> 20%
same,solubility,[38],> 200 µg/mL
same,inhibition in vivo at 30 mg/kg,[39],84%
same,half-life,[40],0.45 h
same,Drug metabolism,[41],Active
same,IC50,[42],69 nM
same,Activity,[43],Non-toxic
same,Drug excretion,[44],Active
same,IC50,[8],590 nM
same,inhibition,[45],Active
CC(=O)Nc1cc(-c2c(Nc3ccn(C)n3)nc3ccc(-c4cccnc4C)cn23)nc(C)n1,IC50,[1],15 nM
same,Vd,[3],1.7 L/kg
same,fraction unbound,[14],0.025
same,CL,[46],10 mL/min/kg
same,IC50,[5],230 nM
same,half-life,[6],2.8 h
same,bioavailability,[23],38%
same,AUC,[47],7.6 µM·h
same,IC50,[8],4290 nM
